# pEC50: −log10 of the molar value. The source made the active and inactive calls. The rule behind the calls is not given here.
# Legend:
# Plasma = experiment: Drug uptake in rat plasma at 25 mg/kg, po by […]; assay type: ADME, organism-based; set-up: dose 25 mg/kg, route oral; conditions: in vivo
# Summary of the method: (§1)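 Male Han-Wistar rats given 14C-labeled compound (label at adenine C-2) as a single intravenous 5 mg/kg or oral 25 mg/kg dose. Plasma and blood pellets sampled over time; pellets first taken up in 2 volumes of pH 2.5 ammonium formate/0.1% formic acid. Extraction in ice-cold acetonitrile (3:1). Metabolites profiled by HPLC with off-line radioactivity detection and identified by MS.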
# dengue virus type 2 [1] = experiment: Antiviral activity against at 0.3 MOI of Dengue virus 2 infected in hamster BHK21 cells assessed as reduction in viral titer at 6 uM after 48 hrs postinfection; assay type: functional, organism-based; conditions: BHK-21, 0.3 M
# Summary of the method: (§2)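 BHK-21 cells infected with DENV-2 at MOI 0.3 and treated immediately with graded compound concentrations. Viral titers in culture fluid determined at 48 h p.i.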
# [2] = Cytotoxicity against human A549 cells assessed as intracellular ATP level by Celltiter-Glo luminescent assay; assay type: cell-based
# dengue virus type 2 [3] = experiment: Antiviral activity against at 1 MOI of Dengue virus 2 infected in hamster BHK21 cells assessed as decrease in viral RNA synthesis at 3 uM after 35 hrs post-transfection by luciferase reporter gene assay; assay type: functional, organism-based; conditions: BHK-21, 1 M
# Summary of the method: (§3)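 DENV-2 luciferase replicon RNA (10 μg) electroporated into 8 × 10^6 BHK-21 cells, then seeded at 3.2 × 10^5/well. Cells incubated immediately with 1 or 3 μM compound, with 0.9% DMSO (final) as control. Luciferase measured at 2–4 h (translation of input RNA) and at 24 and 35 h p.t. (RNA synthesis).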
# dengue virus type 2 [4] = experiment: Antiviral activity against at 1 MOI of Dengue virus 2 infected in hamster BHK21 cells assessed as decrease in viral NS3 protein expression at 3 uM after 35 hrs post-transfection by […]; assay type: functional, organism-based; conditions: BHK-21, 1 M
# Summary of the method: (§4)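 Replicon-electroporated BHK-21 cells treated immediately with 1 or 3 μM compound, with 0.9% DMSO control. Cells lysed at 24 and 35 h p.t. NS3 detected by Western blot with in-house rabbit anti-NS3 (1:5,000). γ-Tubulin (1:1,000) served as reference, with HRP secondary antibodies (1:8,000).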
# dengue virus type 2 [5] = experiment: Antiviral activity against at 1 MOI of Dengue virus 2 infected in hamster BHK21 cells assessed as decrease in viral RNA synthesis at 3 uM after 2 to 4 hrs post-transfection by luciferase reporter gene assay; assay type: functional, organism-based; conditions: BHK-21, 1 M; summary of the method: as §3
# dengue virus type 2 [6] = experiment: Antiviral activity against at 0.3 MOI of Dengue virus 2 infected in hamster BHK21 cells assessed as reduction in viral titer after 48 hrs postinfection; assay type: functional, organism-based; summary of the method: as §2
# dengue virus type 2 [7] = experiment: Antiviral activity against Dengue virus 2 TSVO1 infected in alpha/beta interferon and INFgamma receptor deficient AG129 mouse assessed as decrease in viral load at 300 mg/kg, po 12 hrs postinfection […]; assay type: functional, organism-based; set-up: dose 300 mg/kg
# dengue virus type 2 [8] = experiment: Antiviral activity against at 1 MOI of Dengue virus 2 infected in hamster BHK21 cells assessed as decrease in viral RNA synthesis at 3 uM after 24 hrs post-transfection by luciferase reporter gene assay; assay type: functional, organism-based; conditions: BHK-21, 1 M; summary of the method: as §3
# dengue virus type 2 [9] = experiment: Antiviral activity against at 1 MOI of Dengue virus 2 infected in hamster BHK21 cells assessed as decrease in viral RNA synthesis at 1 uM after 35 hrs post-transfection by luciferase reporter gene assay; assay type: functional, organism-based; conditions: BHK-21, 1 M; summary of the method: as §3
# dengue virus type 2 [10] = experiment: Antiviral activity against Dengue virus 2 infected in human A549 cells assessed as level of E protein production up to 20 uM by ELISA in presence of 0.2 uM adenosine kinase inhibitor iodotubercidin; assay type: functional, organism-based
# Summary of the method: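 CFI assay in A549 cells with iodotubercidin at 0.2 μM and test compound up to 20 μM. Cells infected with DENV-2 at MOI 0.3 for 1 h with compound in the inoculum, then refed with compound-containing medium. Methanol fixation on day 2 p.i. E protein read by 4G2/HRP ELISA.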
# dengue virus type 2 [11] = experiment: Antiviral activity against 3x10^7 PFU Dengue virus 2 D2S10 infected in alpha/beta interferon and INFgamma receptor deficient AG129 mouse assessed as protection against lethal virus challenge at 75 mg/kg, po treated 12 hrs postinfection by HPLC; assay type: functional, organism-based; set-up: dose 75 mg/kg
# Summary of the method: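 AG129 mice infected intravenously with 3 × 10^7 PFU of mouse-adapted DENV-2 strain D2S10. A single 75 mg/kg dose given at 12 h postinfection. Read-out was survival after the lethal challenge.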
# dengue virus type 2 [12] = experiment: Antiviral activity against at 1 MOI of Dengue virus 2 infected in hamster BHK21 cells assessed as decrease in viral NS3 protein expression at 1 uM after 24 hrs post-transfection by […]; assay type: functional, organism-based; conditions: BHK-21, 1 M; summary of the method: as §4
# dengue virus type 2 [13] = experiment: Antiviral activity against Dengue virus 2 TSVO1 infected in alpha/beta interferon and INFgamma receptor deficient AG129 mouse assessed as […] at 150 mg/kg, po 12 hrs postinfection measured after 3 days of infection […]; assay type: functional, organism-based; set-up: dose 150 mg/kg
# dengue virus type 2 [14] = experiment: Antiviral activity against at 0.3 MOI Dengue virus 2 infected in human A549 cells assessed as level of E protein after 48 hrs by ELISA; assay type: functional, organism-based; conditions: A549, 48 h
# Summary of the method: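 CFI assay: A549 cells (2 × 10^4/well) seeded and infected the next day with DENV-2 at MOI 0.3 for 1 h, compound added to the inoculum. Medium then replaced with fresh medium containing compound. Cells methanol-fixed on day 2 p.i. E protein detected by ELISA (mAb 4G2, HRP anti-mouse IgG). EC50 from nonlinear regression.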
# dengue virus type 2 [15] = experiment: Selectivity ratio of EC50 for Dengue virus 2 infected in human HEK293 cells in presence of siRNA targeting adenosine kinase to EC50 for Dengue virus 2 infected in human HEK293 cells in absence of siRNA targeting adenosine kinase; assay type: functional
# Summary of the method: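 siRNA pools (10 pmol, four siRNAs against adenosine kinase or deoxycytidine kinase) reverse-transfected with RNAiMax into HEK-293 cells carrying a DENV-2 luciferase replicon (2 × 10^4/well). After 24 h at 37°C, graded compound concentrations were added. Renilla luciferase was read 3 days later. EC50s were compared with and without siRNA.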
# dengue virus type 2 [16] = experiment: Antiviral activity against at 1 MOI of Dengue virus 2 infected in hamster BHK21 cells assessed as decrease in viral NS3 protein expression at 1 uM after 35 hrs post-transfection by […]; assay type: functional, organism-based; conditions: BHK-21, 1 M; summary of the method: as §4
# Blood [17] = experiment: Drug uptake in rat blood assessed as tri-derivatives of compound level at 25 mg/kg, po by […]; assay type: ADME, organism-based; set-up: dose 25 mg/kg, route oral; conditions: in vivo; summary of the method: as §1
# dengue virus type 2 [18] = experiment: Antiviral activity against at 1 MOI of Dengue virus 2 infected in hamster BHK21 cells assessed as viral titer after 48 hrs postinfection by plaque assay; assay type: functional, organism-based; conditions: BHK-21, 1 M
# [19] = Cytotoxicity against hamster BHK21 cells assessed as intracellular ATP level upto 100 uM by Celltiter-Glo luminescent assay; assay type: cell-based, Mesocricetus auratus; conditions: bhk-21
# Summary of the method: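 CC50 estimated from intracellular ATP by CellTiter-Glo luminescence. BHK-21 cells were tested up to 100 μM.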
# dengue virus type 2 [20] = experiment: Antiviral activity against Dengue virus 2 TSVO1 infected in alpha/beta interferon and INFgamma receptor deficient AG129 mouse assessed as decrease in viral load treated 12 hrs postinfection measured after 3 days of infection […]; assay type: functional, organism-based
# Blood [21] = experiment: Drug uptake in rat blood assessed as mono-derivatives of compound level at 25 mg/kg, po by […]; assay type: ADME, organism-based; set-up: dose 25 mg/kg, route oral; conditions: in vivo; summary of the method: as §1
# Blood [22] = experiment: Drug uptake in rat blood assessed as di-derivatives of compound level at 25 mg/kg, po by […]; assay type: ADME, organism-based; set-up: dose 25 mg/kg, route oral; conditions: in vivo; summary of the method: as §1
# dengue virus type 2 [23] = experiment: Antiviral activity against at 1 MOI of Dengue virus 2 infected in hamster BHK21 cells assessed as decrease in viral NS3 protein expression at 3 uM after 24 hrs post-transfection by […]; assay type: functional, organism-based; conditions: BHK-21, 1 M; summary of the method: as §4
# dengue virus type 2 [24] = experiment: Antiviral activity against Dengue virus 2 infected in human HEK293 cells assessed as level of viral titer after 48 hrs by luciferase reporter gene assay in presence of siRNA targeting deoxycytidine kinase; assay type: functional, organism-based
# dengue virus type 2 [25] = experiment: Antiviral activity against at 1 MOI of Dengue virus 2 infected in hamster BHK21 cells assessed as decrease in viral RNA synthesis at 1 uM after 24 hrs post-transfection by luciferase reporter gene assay; assay type: functional, organism-based; conditions: BHK-21, 1 M; summary of the method: as §3
# dengue virus type 2 [26] = experiment: Antiviral activity against at 1 MOI of Dengue virus 2 infected in hamster BHK21 cells assessed as decrease in viral RNA synthesis at 1 uM after 2 to 4 hrs post-transfection by luciferase reporter gene assay; assay type: functional, organism-based; conditions: BHK-21, 1 M; summary of the method: as §3
# dengue virus type 2 [27] = experiment: Antiviral activity against Dengue virus 2 infected in human HEK293 cells assessed as level of viral titer after 48 hrs by luciferase reporter gene assay in presence of siRNA targeting adenosine kinase; assay type: functional, organism-based; conditions: HEK293, 48 h
compound,measurement,setting,value
C#C[C@@]1(O)[C@H](O)[C@@H](CO)O[C@H]1n1ccc2c(N)ncnc21,Drug uptake,Plasma,Active
same,Activity,dengue virus type 2 [1],Active
same,CC50,[2],> 100 µM
same,Activity,dengue virus type 2 [3],Active
same,Activity,dengue virus type 2 [4],Active
same,Activity,dengue virus type 2 [5],inactive
same,Activity,"dengue virus type 2 [6]; BHK-21, 0.3 M",Dose-dependent effect
same,pEC50,"dengue virus type 2 [6]; BHK-21, 48 h",6.15
same,Activity,dengue virus type 2 [7],inactive
same,Activity,dengue virus type 2 [8],Active
same,Activity,dengue virus type 2 [9],Active
same,Activity,dengue virus type 2 [10],inactive
same,Activity,dengue virus type 2 [11],Active
same,Activity,dengue virus type 2 [12],Active
same,Activity,dengue virus type 2 [13],inactive
same,pEC50,dengue virus type 2 [14],6.15
same,Selectivity ratio,dengue virus type 2 [15],11
same,Activity,dengue virus type 2 [16],Active
same,Drug uptake,Blood [17],Active
same,Activity,dengue virus type 2 [18],Active
same,Activity,[19],Non-toxic
same,Activity,dengue virus type 2 [20],Active
same,Drug uptake,Blood [21],Active
same,Drug uptake,Blood [22],Active
same,Activity,dengue virus type 2 [23],Active
same,Activity,dengue virus type 2 [24],Active
same,Activity,dengue virus type 2 [25],Active
same,Activity,dengue virus type 2 [26],inactive
same,pEC50,dengue virus type 2 [27],5.04
C#C[C@@]1(O)[C@H](O)[C@@H](CO)O[C@H]1n1cc(C#N)c2c(N)ncnc21,CC50,[2],> 100 µM
same,pEC50,dengue virus type 2 [14],5.51
C#C[C@@]1(O)[C@H](O)[C@@H](CO)O[C@H]1n1cnc2c(=O)[nH]c(N)nc21,CC50,[2],> 100 µM
same,pEC50,dengue virus type 2 [14],< 4.00
C#C[C@@]1(O)[C@H](O)[C@@H](CO)O[C@H]1n1ccc(N)nc1=O [2'-ETHYNYL-D-CYTIDINE],CC50,[2],> 100 µM
same,pEC50,dengue virus type 2 [14],< 4.00
C=C[C@@]1(O)[C@H](O)[C@@H](CO)O[C@H]1n1cnc2c(N)ncnc21,CC50,[2],> 59 µM
same,pEC50,dengue virus type 2 [14],< 4.30
CC[C@@]1(O)[C@H](O)[C@@H](CO)O[C@H]1n1cnc2c(N)ncnc21,CC50,[2],> 100 µM
same,pEC50,dengue virus type 2 [14],< 4.00
CC#C[C@@]1(O)[C@H](O)[C@@H](CO)O[C@H]1n1cnc2c(N)ncnc21,CC50,[2],> 100 µM
same,pEC50,dengue virus type 2 [14],< 4.00
C#C[C@@]1(O)[C@H](O)[C@@H](CO)O[C@H]1n1cc(C(N)=O)c2c(N)ncnc21,CC50,[2],62 µM
same,pEC50,dengue virus type 2 [14],5.70
C[C@@]1(O)[C@H](O)[C@@H](CO)O[C@H]1n1cnc2c(N)ncnc21,CC50,[2],> 50 µM
same,pEC50,dengue virus type 2 [14],5.95
C#C[C@@]1(O)[C@H](O)[C@@H](CO)O[C@H]1n1cnc2c(N)ncnc21,CC50,[2],40 µM
same,pEC50,dengue virus type 2 [14],5.85
C#C[C@@]1(O)[C@H](O)[C@@H](CO)O[C@H]1n1cc(F)c2c(N)ncnc21,CC50,[2],44 µM
same,pEC50,dengue virus type 2 [14],6.38

# — ChEMBL document CHEMBL1629694, “Inhibition of dengue virus RNA synthesis by an adenosine nucleoside” (Antimicrob Agents Chemother, 2010)
